According to ChEMBL document CHEMBL1125062, “Structure-activity relationships for the carboxy-terminus truncated analogues of angiotension II, a new class of angiotensin II antagonists” (J Med Chem, 1990):
Where a SMILES comes first, the peptide text is derived from it. [ ]: non-standard residue; d: D form. Sar = CNCC(=O)O

How the values were obtained:
[1] = tested on: Rattus norvegicus; assay: Variation of MAP induced bolus injection of 30 ng/kg of compound during infusion in rat reported as % of control (100) at a dose of 30 ug/kg; assay type: functional; conditions: in the assay text read “10 ug/kg” for “30 ug/kg”
How it was run: (§1)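 Same ganglion-blocked, Inactin-anaesthetized rat preparation, with MAP recorded via femoral artery catheter. Antagonist was infused iv for 20 min at 10, 30, 60 or 100 µg/kg per min before AII 30 ng/kg iv bolus challenge. After infusion stopped, AII was repeated at 5-10-min intervals for 1 h. The pressor response was expressed as % of control at 5-60 min, mean ± SEM, n = 2-6.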

[2] = tested on: Rattus norvegicus; assay: Variation in mean arterial pressure after 5 min of antagonist infusion at a dose of 10 ug/kg
[3] = tested on: Rattus norvegicus; assay: Variation in mean arterial pressure after 40 min of antagonist infusion at a dose of 10 ug/kg
[4] = tested on: Rattus norvegicus; assay: In vivo activity to antagonize the effect of bolus injection of compound at 30 ug/kg in rat; assay type: functional; conditions: in the assay text read “angiotensin II at 30 ng/kg” for “compound at 30 ug/kg”
How it was run: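 Male Sprague-Dawley rats (240-400 g) under Inactin (100 mg/kg ip), ganglion-blocked with mecamylamine 3 mg/kg iv and atropine ip. AII 30 ng/kg iv bolus was given four times at 10-min intervals as baseline. Peptide was infused iv for 20 min, then AII was rechallenged. Endpoint was the smallest infusion dose (µg/kg per min) fully blocking the bolus, with time to ~50% recovery after infusion stopped.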

[5] = tested on: Rattus norvegicus; assay: Variation in mean arterial pressure after 40 min of antagonist infusion at a dose of 30 ug/kg
[6] = tested on: Rattus norvegicus; assay: Variation in mean arterial pressure after 20 min of antagonist infusion at a dose of 10 ug/kg
[7] = tested on: Rattus norvegicus; assay: Variation in mean arterial pressure after 10 min of antagonist infusion at a dose of 10 ug/kg
[8] = tested on: Rattus norvegicus; assay: Variation of MAP induced bolus injection of 100 ug/kg of compound during infusion in rat reported as % of control (100) at a dose of 10 ug/kg; assay type: functional; how it was run: as §1
[9] = tested on: Rattus norvegicus; assay: Variation in mean arterial pressure after 60 min of antagonist infusion at a dose of 10 ug/kg
[10] = tested on: Rattus norvegicus; assay: Drinking water response evaluated in conscious rat at a dose of 500 pmol icv; assay type: functional
How it was run: (§2)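 Conscious Sprague–Dawley rats given AII 100 pmol icv to induce water drinking. Test peptide was given icv at 500 or 2500 pmol, and the drinking response was recorded.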

[11] = tested on: Rattus norvegicus; assay: Percentage of pressor response to antagonize the effect of bolus injection of compound at a dose of 30 ug/kg/min in rat; assay type: functional
[12] = tested on: Rattus norvegicus; assay: Drinking water response evaluated in conscious rat at a dose of 2500 pmol icv; assay type: functional; how it was run: as §2
[13] = tested on: Rattus norvegicus; assay: Variation of MAP induced bolus injection of 60 ug/kg of compound during infusion in rat reported as % of control (100) at a dose of 10 ug/kg; assay type: functional; how it was run: as §1
[14] = organism: Oryctolagus cuniculus; assay: In vitro myotropic property on the isolated rabbit aorta, expressed as pA2; assay type: functional; conditions: read-out: pA2 (converted)
How it was run: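 Aortic rings from male New Zealand white rabbits (2-2.5 kg) equilibrated 1 h, then set at ~1 g passive tension. Paired rings were used: one received cumulative AII, the other AII with the peptide added 5 min before. AII was given at 30-min intervals with Krebs washes. Responses were taken as % of control maximal contraction, and pA2 was derived by Schild analysis.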

[15] = tested on: Rattus norvegicus; assay: In vivo activity to antagonize the effect of bolus injection of angiotensin II at 30 ng/kg in rat
[16] = tested on: Rattus norvegicus; assay: Percentage of pressor response to antagonize the effect of bolus injection of compound at a dose of 30 ug/kg per min in rat; assay type: functional
[17] = tested on: Rattus norvegicus; assay: Variation in mean arterial pressure after 40 min of antagonist infusion at a dose of 10 ug/kg; remark: listed apart in the source
[18] = tested on: Rattus norvegicus; assay: Variation in mean arterial pressure after 60 min of antagonist infusion at a dose of 10 ug/kg; remark: listed apart in the source
[19] = tested on: Rattus norvegicus; assay: Variation in mean arterial pressure after 20 min of antagonist infusion at a dose of 10 ug/kg; remark: listed apart in the source
[20] = tested on: Rattus norvegicus; assay: Variation in mean arterial pressure after 5 min of antagonist infusion at a dose of 10 ug/kg; remark: listed apart in the source
[21] = tested on: Rattus norvegicus; assay: Variation in mean arterial pressure after 10 min of antagonist infusion at a dose of 10 ug/kg; remark: listed apart in the source
[22] = organism: Rattus norvegicus; assay: In vitro myotropic property in rat stomach, expressed as pA2; assay type: functional; conditions: read-out: pA2 (converted)
[23] = organism: Rattus norvegicus; assay: In vitro myotropic property in rat isolated uterus, expressed as pA2; assay type: functional; conditions: read-out: pA2 (converted)
[24] = tested on: Rattus norvegicus; assay: In vivo activity to antagonize the effect of bolus injection of angiotensin II at 30 ng/kg in rat; remark: listed apart in the source

## CNCC(=O)N[C@@H](CCCN=C(N)N)C(=O)N[C@H](C(=O)N[C@@H](Cc1ccc(O)cc1)C(=O)N[C@H](C(=O)N[C@@H](Cc1c[nH]cn1)C(=O)N1CCC[C@H]1C(=O)N[C@@H](C)C(=O)O)C(C)C)C(C)C [listing 1 of 2 here]
[1]
  Control: 0%
[2]
  MAP: 29%
[3]
  Pressor response, % of control: 96%
[4]
  Antagonist activity: 10 µg/min/kg
[5]
  Pressor response, % of control: 96%
[6]
  Pressor response, % of control: 78%
[7]
  Pressor response, % of control: 50%
[8]; in the assay text read “30 ng/kg of angiotensin II” for “100 ug/kg of compound”
  Control: 0%
[9]
  MAP: 94%

## CC[C@H](C)[C@H](NC(=O)[C@H](Cc1ccc(O)cc1)NC(=O)[C@@H](NC(=O)[C@H](CCCN=C(N)N)NC(=O)CNC)C(C)C)C(=O)N[C@@H](Cc1c[nH]cn1)C(=O)N1CCC[C@H]1C(N)=O [listing 1 of 2 here]
[10]
  Water intake: 10 ml 20min-1
[4]
  Antagonist activity: 60 µg/min/kg
[11]
  Agonist activity: 60%
[12]
  Water intake: 10.8 ml 20min-1
[13]
  Control: 6%

## CC[C@H](C)[C@H](NC(=O)[C@H](Cc1ccc(O)cc1)NC(=O)[C@@H](NC(=O)[C@H](CCCN=C(N)N)NC(=O)CNC)C(C)C)C(=O)N[C@@H](Cc1c[nH]cn1)C(=O)N1CCC[C@H]1C(=O)O [listing 1 of 2 here]
[14]
  Kb: 31.6 nM

## H-DRVYIH-NH2
[14]
  Kb: > 1000 nM

## CC[C@H](C)[C@H](NC(=O)[C@H](Cc1ccc(O)cc1)NC(=O)[C@@H](NC(=O)[C@H](CCCN=C(N)N)NC(=O)CNC)C(C)C)C(=O)N[C@@H](Cc1c[nH]cn1)C(=O)N(C)CC(N)=O (H-[Sar]RVYIH[Sar]-NH2)
[14]
  Kb: > 1000 nM

## CC[C@H](C)[C@H](NC(=O)[C@H](Cc1ccc(O)cc1)NC(=O)[C@@H](NC(=O)[C@H](CCCN=C(N)N)NC(=O)[C@@H](N)CC(=O)O)C(C)C)C(=O)N[C@@H](Cc1c[nH]cn1)C(=O)N1CCC[C@@H]1C(=O)O
[15]
  Antagonist activity: >300 µg/min/kg
[10]
  Water intake: 6.1 ml 20min-1
[14]
  Kb: > 1000 nM

## CC[C@H](C)[C@H](NC(=O)[C@H](Cc1ccc(O)cc1)NC(=O)[C@@H](NC(=O)[C@H](CCCN=C(N)N)NC(=O)CNC)C(C)C)C(=O)N[C@@H](Cc1c[nH]cn1)C(=O)N(C)C (H-[Sar]RVYIH-NMe2) [listing 1 of 2 here]
[14]
  Kb: 89.1 nM

## CC[C@H](C)[C@H](NC(=O)[C@H](Cc1ccc(O)cc1)NC(=O)[C@@H](NC(=O)[C@H](CCCN=C(N)N)NC(=O)CNC)C(C)C)C(=O)N[C@@H](Cc1c[nH]cn1)C(N)=O (H-[Sar]RVYIH-NH2)
[14]
  Kb: > 1000 nM

## CC[C@H](C)[C@H](NC(=O)[C@H](Cc1ccc(O)cc1)NC(=O)[C@@H](NC(=O)[C@H](CCCN=C(N)N)NC(=O)CNC)C(C)C)C(=O)N[C@@H](Cc1c[nH]cn1)C(=O)N1CCC[C@H]1C(=O)O [listing 2 of 2 here]
[4]
  Antagonist activity: >100 µg/min/kg
[7]
  Pressor response, % of control: 36%
[8]
  Control: 9%
[16]
  Agonist activity: 45%

## CC[C@H](C)[C@H](NC(=O)[C@H](Cc1ccc(OC)cc1)NC(=O)[C@@H](NC(=O)[C@H](CCCN=C(N)N)NC(=O)CNC)C(C)C)C(=O)N[C@@H](Cc1c[nH]cn1)C(=O)N1CCC[C@H]1C(N)=O [listing 1 of 2 here]
[14]
  Kb: 20 nM

## CC[C@H](C)[C@H](NC(=O)[C@H](Cc1ccc(O)cc1)NC(=O)[C@@H](NC(=O)[C@H](CCCN=C(N)N)NC(=O)CNC)C(C)C)C(=O)N[C@@H](Cc1c[nH]cn1)C(=O)N(C)C (H-[Sar]RVYIH-NMe2) [listing 2 of 2 here]
[17]
  Pressor response, % of control: 67%
[18]
  MAP: 82%
[19]
  Pressor response, % of control: 28%
[20]
  Pressor response, % of control: 10%
[4]
  Antagonist activity: 100 µg/min/kg
[8]
  Control: 5%
[21]
  Pressor response, % of control: 13%
[16]
  Agonist activity: 50%

## CC[C@H](C)[C@H](NC(=O)[C@H](Cc1ccc(O)cc1)NC(=O)[C@@H](NC(=O)[C@H](CCCN=C(N)N)NC(=O)CNC)C(C)C)C(=O)N[C@@H](Cc1c[nH]cn1)C(=O)NCC(N)=O (H-[Sar]RVYIHG-NH2)
[14]
  Kb: > 1000 nM

## CC[C@H](C)[C@H](NC(=O)[C@H](Cc1ccc(O)cc1)NC(=O)[C@@H](NC(=O)[C@H](CCCN=C(N)N)NC(=O)[C@@H](N)CC(=O)O)C(C)C)C(=O)N[C@@H](Cc1c[nH]cn1)C(=O)N(C)CC(N)=O (H-DRVYIH[Sar]-NH2)
[14]
  Kb: > 1000 nM

## CC[C@H](C)[C@H](NC(=O)[C@H](Cc1ccc(OC)cc1)NC(=O)[C@@H](NC(=O)[C@H](CCCN=C(N)N)NC(=O)CNC)C(C)C)C(=O)N[C@@H](Cc1c[nH]cn1)C(=O)N1CCC[C@H]1C(N)=O [listing 2 of 2 here]
[2]
  MAP: 70%
[3]
  Pressor response, % of control: 91%
[4]
  Antagonist activity: >100 µg/min/kg
[11]
  Agonist activity: 65%
[6]
  Pressor response, % of control: 89%
[7]
  Pressor response, % of control: 86%
[8]
  Control: 19%
[9]
  MAP: 100%

## CNCC(=O)N[C@@H](CCCN=C(N)N)C(=O)N[C@H](C(=O)N[C@@H](Cc1ccc(O)cc1)C(=O)N[C@H](C(=O)N[C@@H](Cc1c[nH]cn1)C(=O)N1CCC[C@H]1C(=O)N[C@@H](C)C(=O)O)C(C)C)C(C)C [listing 2 of 2 here]
[22]
  Kb: 5.01 nM

## CC[C@H](C)[C@H](NC(=O)[C@H](Cc1ccc(OC)cc1)NC(=O)[C@@H](NC(=O)[C@H](CCCN=C(N)N)NC(=O)CNC)C(C)C)C(=O)N[C@@H](Cc1c[nH]cn1)C(=O)N1CCC[C@H]1C(=O)N[C@@H](Cc1ccccc1)C(=O)O
[10]
  Water intake: 3.1 ml 20min-1
[16]
  Agonist activity: 60%
[23]
  Kb: 25.1 nM
[24]
  Antagonist activity: 30 µg/min/kg

## CC[C@H](C)[C@H](NC(=O)[C@H](Cc1ccc(O)cc1)NC(=O)[C@@H](NC(=O)[C@H](CCCN=C(N)N)NC(=O)CNC)C(C)C)C(=O)N[C@@H](Cc1c[nH]cn1)C(=O)N1CCC[C@H]1C(N)=O [listing 2 of 2 here]
[14]
  Kb: 25.1 nM
